Results published in article PMC5616206 (Toxicology Reports, 2016).

Key:
[1] = Toxicokinetics of S9229 in the 28-day rat study; assay type: in vivo, Sprague-Dawley rats; conditions: male, rat, plasma, po, M
[2] = In vivo metabolism of S9229 in rats; design: species or system Sprague-Dawley rats; conditions: rat plasma, 1 h time point, 100 mg/kg bw oral
[3] = Pharmacokinetics of S9229 in rats, single iv or oral dose; assay type: in vivo, Sprague-Dawley rats; conditions: for AUC(0-t) / Cmax / Tmax / Vd / clearance / half-life / bioavailability: Sprague-Dawley, rat, plasma; for AUC0-24hr Ratio / Cmax Ratio: vs 10 mg/kg dose
Summary of the method: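 Sprague-Dawley rats, 4/sex, received a 1 mg/kg bw IV bolus in 1% ethanol in saline, with tail-vein sampling from 2 min to 8 h. Oral groups (3/sex/group) were gavaged once with 10, 30 or 100 mg/kg bw in 1% methylcellulose and sampled from 15 min to 24 h. Plasma was assayed for parent and metabolites.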

[4] = In vitro metabolism by rat liver microsomes; assay type: in vitro ADME, Sprague-Dawley rat; conditions: S9229 incubation, relative to S9229 at time = 0
[5] = oral gavage 10 mg/kg bw, female
[6] = oral gavage 30 mg/kg bw, female
[7] = oral gavage 100 mg/kg bw, female

`COC[C@@H](CC(C)C)NC(=O)c1ccc(C)c(C)c1` [S9229, (R)-N-(1-methoxy-4-methylpentan-2-yl)-3,4-dimethylbenzamide] gave a Tmax ([1]; Sprague-Dawley (Crl:CD(SD)), 100 mg/kg, Day 28, 100 mg/kg bw) of 1 h, a half-life ([1]; Sprague-Dawley (Crl:CD(SD)), 100 mg/kg, t1/2, Day 1, 100 mg/kg bw) of 1.04 ± 0.04 h and a half-life ([1]; Sprague-Dawley (Crl:CD(SD)), 100 mg/kg, t1/2, Day 28, 100 mg/kg bw) of 1.39 ± 0.28 h. For the same molecule, the AUC(0-t) ([1]; Sprague-Dawley [Crl:CD(SD)], 30 mg/kg, AUC0-24hr, Day 28, 30 mg/kg bw) was 15.6 ± 2.7 ng·h/mL, the Cmax ([1]; Sprague-Dawley [Crl:CD(SD)], 30 mg/kg, Cmax, Day 28, 30 mg/kg bw) was 6.8 ± 2.3 ng/mL and the Tmax ([1]; Sprague-Dawley [Crl:CD(SD)], 30 mg/kg, Day 28, 30 mg/kg bw) was 1 h. For the same molecule, the half-life ([1]; Sprague-Dawley [Crl:CD(SD)], 30 mg/kg, t1/2, Day 28, 30 mg/kg bw) was 1.42 ± 0.28 h, the “parent compound as % of the total peak area” value [2] was “less than 1%” and the AUC(0-t) ([3]; female, iv, 1 mg/kg) was 1730 ± 376 ng·h/mL. The Cmax ([3]; female, iv, 1 mg/kg) was 3940 ± 1070 ng/mL, the Tmax ([3]; female, iv, 1 mg/kg) was 0.03 h and the Vd ([3]; female, iv, 1 mg/kg) was 2.82 L/kg. It also gave a clearance ([3]; female, iv, 1 mg/kg) of 7.9 mL/min/kg, a half-life ([3]; female, iv, 1 mg/kg) of 4.33 ± 1.65 h and a bioavailability ([3]; female, po) of 0.09 to 0.1%. For the same molecule, the AUC(0-t) ([3]; female, po, 10 mg/kg) was 15.2 ± 11.2 ng·h/mL, the Cmax ([3]; female, po, 10 mg/kg) was 10.5 ± 13.9 ng/mL and the Tmax ([3]; female, po, 10 mg/kg) was 0.25 h. It also gave a bioavailability ([3]; female, po, 10 mg/kg) of 0.09%, a half-life ([3]; female, po, 10 mg/kg) of 0.96 ± 0.3 h and an AUC(0-t) ([3]; female, po, 30 mg/kg) of 49.5 ± 31.7 ng·h/mL. It also gave a Cmax ([3]; female, po, 30 mg/kg) of 55.4 ± 43.9 ng/mL, a Tmax ([3]; female, po, 30 mg/kg) of 0.25 h and a bioavailability ([3]; female, po, 30 mg/kg) of 0.1%. For the same molecule, the half-life ([3]; female, po, 30 mg/kg) was 1.82 ± 2.12 h, the AUC(0-t) ([3]; female, po, 100 mg/kg) was 175 ± 169 ng·h/mL and the Cmax ([3]; female, po, 100 mg/kg) was 102 ± 124 ng/mL. For the same molecule, the Tmax ([3]; female, po, 100 mg/kg) was 1.67 h, the bioavailability ([3]; female, po, 100 mg/kg) was 0.1% and the half-life ([3]; female, po, 100 mg/kg) was 1.03 ± 0.32 h. The “ratio of female/male AUC0-24hr” value ([3]; iv 1 mg/kg) was 1.02, the “ratio of female/male Cmax” value ([3]; iv 1 mg/kg) was 1.08 and the “CL as % of hepatic blood flow” value ([3]; iv, females) was 14.4%. The “CL as % of hepatic blood flow” value ([3]; iv, males) was 13.9%, the AUC(0-t) ([3]; male, iv, 1 mg/kg) was 1690 ± 416 ng·h/mL and the Cmax ([3]; male, iv, 1 mg/kg) was 3650 ± 1180 ng/mL. For the same molecule, the Tmax ([3]; male, iv, 1 mg/kg) was 0.03 h, the Vd ([3]; male, iv, 1 mg/kg) was 3.47 L/kg and the clearance ([3]; male, iv, 1 mg/kg) was 7.65 mL/min/kg. For the same molecule, the half-life ([3]; male, iv, 1 mg/kg) was 5.38 ± 2.16 h, the bioavailability ([3]; male, po) was 0.04 to 0.1% and the AUC(0-t) ([3]; male, po, 10 mg/kg) was 11.3 ± 10 ng·h/mL. For the same molecule, the Cmax ([3]; male, po, 10 mg/kg) was 19.4 ± 24 ng/mL, the Tmax ([3]; male, po, 10 mg/kg) was 0.25 h and the bioavailability ([3]; male, po, 10 mg/kg) was 0.07%. It also gave a half-life ([3]; male, po, 10 mg/kg) of 1.38 ± 1.28 h, an AUC(0-t) ([3]; male, po, 30 mg/kg) of 20.6 ± 3.7 ng·h/mL and a Cmax ([3]; male, po, 30 mg/kg) of 11.9 ± 0.6 ng/mL. For the same molecule, the Tmax ([3]; male, po, 30 mg/kg) was 0.25 h, the bioavailability ([3]; male, po, 30 mg/kg) was 0.04% and the half-life ([3]; male, po, 30 mg/kg) was 1.78 ± 0.69 h. It also gave an AUC(0-t) ([3]; male, po, 100 mg/kg) of 175 ± 57.8 ng·h/mL, a Cmax ([3]; male, po, 100 mg/kg) of 52.3 ± 12 ng/mL and a Tmax ([3]; male, po, 100 mg/kg) of 0.83 h. For the same molecule, the bioavailability ([3]; male, po, 100 mg/kg) was 0.1%, the half-life ([3]; male, po, 100 mg/kg) was 2.24 ± 1.09 h and the “AUC0-24hr Ratio” value [3, 5] was 1. The “Cmax Ratio” value [3, 5] was 1, the “AUC0-24hr Ratio” value ([3]; oral gavage 10 mg/kg bw, male) was 1 and the “Cmax Ratio” value ([3]; oral gavage 10 mg/kg bw, male) was 1. For the same molecule, the “AUC0-24hr Ratio” value [3, 6] was 3.26, the “Cmax Ratio” value [3, 6] was 5.28 and the “AUC0-24hr Ratio” value ([3]; oral gavage 30 mg/kg bw, male) was 1.82. For the same molecule, the “Cmax Ratio” value ([3]; oral gavage 30 mg/kg bw, male) was 0.61, the “AUC0-24hr Ratio” value [3, 7] was 11.5 and the “Cmax Ratio” value [3, 7] was 9.68. The “AUC0-24hr Ratio” value ([3]; oral gavage 100 mg/kg bw, male) was 15.5, the “Cmax Ratio” value ([3]; oral gavage 100 mg/kg bw, male) was 2.70 and the “% MS (EIC) Peak Area” value ([4]; 10 min) was 36.4%. For the same molecule, the “% MS (EIC) Peak Area” value ([4]; 20 min) was 1.93%.
